Reference: ChEMBL document CHEMBL1649525, “Population pharmacokinetic analysis of colistin methanesulfonate and colistin after intravenous administration in critically ill patients with infections caused by gram-negative bacteria” (Antimicrob Agents Chemother, 2009)

How the values were obtained:
[1] = Clearance in patient with gram-negative bacterial infection at […], iv; format: ADME, organism-based; parameters: route intravenous; conditions: human, in vivo
Outline: (§1)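 Critically ill ICU patients (n=18) received CMS 3 MU (240 mg) in 100 ml saline as a 15-min IV infusion every 8 h, reduced to 160 mg q8h if creatinine clearance was <50 ml/min. Venous plasma was taken predose and 15–465 min after the first and fourth infusions, then chilled and stored at −70°C. Colistin was measured by LC-MS/MS, and CMS after acid hydrolysis. Parameters came from NONMEM population modelling.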

[2] = Volume of distribution of central compartment in patient with gram-negative bacterial infection at […], iv; format: ADME, organism-based; parameters: route intravenous; conditions: human, in vivo; outline: as §1
Acinetobacter baumannii [3] = test: Antimicrobial activity against Acinetobacter baumannii by CLSI method; format: functional
[4] = Cmax in patient with gram-negative bacterial infection at […], iv after 15 mins; format: ADME, organism-based; parameters: route intravenous; conditions: human, in vivo; outline: as §1
Homo sapiens [5] = test: Intercompartmental clearance in patient with gram-negative bacterial infection at […], iv; format: ADME, organism-based; parameters: route intravenous; conditions: in vivo; outline: as §1
Pseudomonas aeruginosa [6] = test: Antimicrobial activity against Pseudomonas aeruginosa by EUCAST method; format: functional
Acinetobacter baumannii [7] = test: Antimicrobial activity against Acinetobacter baumannii by EUCAST method; format: functional
[8] = Drug concentration at steady state in patient with gram-negative bacterial infection at […], iv after 7 hrs; format: ADME, organism-based; parameters: route intravenous; conditions: human, in vivo, read-out: Css; outline: as §1
Pseudomonas aeruginosa [9] = test: Antimicrobial activity against Pseudomonas aeruginosa by CLSI method; format: functional
[10] = (§2) Half life in peripheral compartment of patient with gram-negative bacterial infection at […], iv; format: ADME, organism-based; parameters: route intravenous; conditions: human, in vivo; outline: as §1
[11] = (§3) Half life in central compartment of patient with gram-negative bacterial infection at […], iv; format: ADME, organism-based; parameters: route intravenous; conditions: human, in vivo; outline: as §1
Homo sapiens [12] = test: Volume of distribution of formed compound in patient with gram-negative bacterial infection at […], iv; format: ADME, organism-based; parameters: route intravenous; conditions: in vivo; outline: as §1
Homo sapiens [13] = test: Clearance of formed compound in patient with gram-negative bacterial infection at […], iv; format: ADME, organism-based; parameters: route intravenous; conditions: in vivo; outline: as §1
Homo sapiens [14] = test: as §2; format: ADME, organism-based; parameters: route intravenous; conditions: in vivo; outline: as §1
Homo sapiens [15] = test: Half life in patient with gram-negative bacterial infection at […], iv; format: ADME, organism-based; parameters: route intravenous; conditions: in vivo; outline: as §1
Homo sapiens [16] = test: as §3; format: ADME, organism-based; parameters: route intravenous; conditions: in vivo; outline: as §1

clearance [1]	Vd [2]	MIC (Acinetobacter baumannii [3])	Cmax [4]	CL (Homo sapiens [5])	MIC (Pseudomonas aeruginosa [6])	MIC (Acinetobacter baumannii [7])	concentration at 7 h [8]	MIC (Pseudomonas aeruginosa [9])	half-life [10]	half-life [11]	Vd (Homo sapiens [12])	CL (Homo sapiens [13])	t1/2 (Homo sapiens [14])	t1/2 (Homo sapiens [15])	t1/2 (Homo sapiens [16])	Compound
228 mL/min	13.5 L	≤ 2 µg/mL	2930 ng/mL	133 L/h	≤ 2 µg/mL	≤ 2 µg/mL	2300 ng/mL	≤ 2 µg/mL	2.3 h	2.76 min	–	–	–	–	–	CCC(C)CCCCC(=O)N[C@@H](CCNCS(=O)(=O)O)C(=O)N[C@H](C(=O)N[C@@H](CCNCS(=O)(=O)O)C(=O)N[C@H]1CCNC(=O)[C@H]([C@@H](C)O)NC(=O)[C@H](CCNCS(=O)(=O)O)NC(=O)[C@H](CCNCS(=O)(=O)O)NC(=O)[C@H](CC(C)C)NC(=O)[C@@H](CC(C)C)NC(=O)[C@H](CCNCS(=O)(=O)O)NC1=O)[C@@H](C)O.CS(=O)(=O)O (stereo partly specified) [COLISTIN METHYLSULPHATE]
–	–	–	–	–	–	–	–	–	–	–	189 L	9.09 L/h	14.4 h	7.1 h	14.4 h	COLISTIN
